# Activity calls are given as the source filed them. The calls are words filed in the database; no cut-off is given here.
# Columns and labels:
# [1] = target: Serine/threonine-protein kinase Nek5 (Homo sapiens) (UniProt Q6P3R8); test: Binding affinity to wild-type human partial length NEK5 (M1 to M279 residues) expressed in bacterial expression system assessed as residual binding level at 1 uM by Kinomescan method relative to control
# [2] = target: Bone morphogenetic protein receptor type-1B (Homo sapiens) (UniProt O00238); test: Binding affinity to wild-type human partial length BMPR1B (D178 to L502 residues) expressed in mammalian expression system assessed as residual binding level at 1 uM by Kinomescan method relative to control
# [3] = system: Mus musculus; test: In vivo inhibition of SRC in C57B6 mouse assessed as blocking of SRC pulldown at 5 mg/kg, ip measured after 2 to 4 hrs by Western blot analysis; assay type: functional, organism-based
# Outline: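 Adult C57B6 mice, n = 2 per condition. Three intraperitoneal doses of 5 mg/kg, given every 12 h; vehicle is 5% DMSO/95% D5W. Spleens harvested 2 or 4 h after the last dose, homogenized and lysed in M-PER with protease/phosphatase inhibitors. Lysate incubated with 1 μM biotinylated probe TL13-68 overnight at 4 °C, streptavidin pulldown, SRC detected by Western blot.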
# [4] = target: Tyrosine-protein kinase Srms (Homo sapiens) (UniProt Q9H3Y6); test: Binding affinity to wild-type human partial length SRMS (L208 to P488 residues) expressed in mammalian expression system assessed as residual binding level at 1 uM by Kinomescan method relative to control
# [5] = target: Serine/threonine-protein kinase Nek10 (Homo sapiens) (UniProt Q6ZWH5); test: Binding affinity to wild-type human partial length NEK10 (L488 to R809 residues) expressed in mammalian expression system assessed as residual binding level at 1 uM by Kinomescan method relative to control
# [6] = system: Mast/stem cell growth factor receptor Kit (Homo sapiens), P10721 [D816H]; test: Binding affinity to human partial length KIT D816H mutant (I571 to D952 residues) expressed in mammalian expression system assessed as residual binding level at 1 uM by Kinomescan method relative to control
# Outline: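 KinomeScan active site-directed competition binding panel (468 kinases), compound tested at 1 μM. Result expressed as remaining kinase signal versus DMSO control (percent of control).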
# [7] = target: Casein kinase II subunit alpha' (Homo sapiens) (UniProt P19784); test: Binding affinity to wild-type human full length CSNK2A2 (M1 to R350 residues) expressed in mammalian expression system assessed as residual binding level at 1 uM by Kinomescan method relative to control
# Outline: (§1)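 Active-site-directed KinomeScan competition binding panel covering 468 kinases, compound tested at 1 μM. Each readout is the kinase signal remaining with compound, expressed as a percentage of the DMSO control. […]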
# [8] = target: Serine/threonine-protein kinase TAO2 (Homo sapiens) (UniProt Q9UL54); test: Binding affinity to wild-type human partial length TAOK2 (M1 to A320 residues) expressed in mammalian expression system assessed as residual binding level at 1 uM by Kinomescan method relative to control
# [9] = target: Serine/threonine-protein kinase 17B (Homo sapiens) (UniProt O94768); test: Binding affinity to wild-type human full length DRAK2 (M1 to C372 residues) expressed in bacterial expression system assessed as residual binding level at 1 uM by Kinomescan method relative to control; outline: as §1
# [10] = target: Phosphatidylinositol 5-phosphate 4-kinase type-2 beta (Homo sapiens) (UniProt P78356); test: Binding affinity to wild-type human full length PIP5K2B (M1 to T416 residues) expressed in bacterial expression system assessed as residual binding level at 1 uM by Kinomescan method relative to control
# Outline: (§2)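 KinomeScan, an active site-directed competition binding panel of 468 kinases. The test compound was at 1 μM. The readout is remaining kinase binding as a percentage of the DMSO control. Scores above 35% were treated as weak binding and not listed.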
# [11] = target: Non-receptor tyrosine-protein kinase TNK1 (Homo sapiens) (UniProt Q13470); test: Binding affinity to wild-type human full length TNK1 (M1 to P661 residues) expressed in bacterial expression system assessed as residual binding level at 1 uM by Kinomescan method relative to control; outline: as §2
# [12] = target: MAP kinase-interacting serine/threonine-protein kinase 2 (Homo sapiens) (UniProt Q9HBH9); test: Binding affinity to wild-type human partial length MKNK2 (G63 to S388 residues) expressed in mammalian expression system assessed as residual binding level at 1 uM by Kinomescan method relative to control
# Outline: (§3)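 Active-site-directed competition binding panel of 468 kinases (KinomeScan), compound at 1 μM. The read-out is kinase remaining bound, given as a percentage of the DMSO control. […]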
# [13] = target: Phosphatidylinositol 4-kinase beta (Homo sapiens) (UniProt Q9UBF8); test: Binding affinity to wild-type human full length PIK4CB (M1 to M828 residues) expressed in mammalian expression system assessed as residual binding level at 1 uM by Kinomescan method relative to control
# Outline: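 Active-site-directed competition binding panel (KinomeScan) covering 468 kinases. Test agent was screened at 1 μM. The read-out is the remaining kinase signal expressed relative to a DMSO control. Scores above 35%, taken as weak binding, were not reported.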
# [14] = target: Serine/threonine-protein kinase PAK 2 (Homo sapiens) (UniProt Q13177); test: Binding affinity to wild-type human partial length PAK2 (P151 to R525 residues) expressed in bacterial expression system assessed as residual binding level at 1 uM by Kinomescan method relative to control; outline: as §3
# [15] = target: Glycogen synthase kinase-3 alpha (Homo sapiens) (UniProt P49840); test: Binding affinity to wild-type human full length GSK3A (M1 to S483 residues) expressed in bacterial expression system assessed as residual binding level at 1 uM by Kinomescan method relative to control; outline: as §1
# [16] = target: Mitogen-activated protein kinase 14 (Homo sapiens) (UniProt Q16539); test: Binding affinity to wild-type human full length p38-alpha (M1 to S360 residues) expressed in bacterial expression system assessed as residual binding level at 1 uM by Kinomescan method relative to control; outline: as §2
# [17] = target: NUAK family SNF1-like kinase 1 (Homo sapiens) (UniProt O60285); test: Binding affinity to wild-type human partial length ARK5 (E25 to I332 residues) expressed in bacterial expression system assessed as residual binding level at 1 uM by Kinomescan method relative to control
# [18] = target: Dual specificity mitogen-activated protein kinase kinase 3 (Homo sapiens) (UniProt P46734); test: Binding affinity to wild-type human full length MEK3 (M1 to S318 residues) expressed in mammalian expression system assessed as residual binding level at 1 uM by Kinomescan method relative to control; outline: as §2
# [19] = target: Rho-associated protein kinase 2 (Homo sapiens) (UniProt O75116); test: Binding affinity to wild-type human partial length ROCK2 (M1 to T431 residues) expressed in mammalian expression system assessed as residual binding level at 1 uM by Kinomescan method relative to control
# [20] = target: Serine/threonine-protein kinase N2 (Homo sapiens) (UniProt Q16513); test: Binding affinity to wild-type human partial length PKN2 (E634 to C984 residues) expressed in bacterial expression system assessed as residual binding level at 1 uM by Kinomescan method relative to control
compound,measurement,setting,value
C=CC(=O)Nc1ccccc1Nc1nc(Nc2ccc(N3CCN(C)CC3)cc2)ncc1C(=O)Nc1c(C)cccc1Cl,Activity,[1],100%
same,Activity,[2],100%
same,inhibition,[3],Active
same,Activity,[4],87%
same,Activity,[5],100%
same,Activity,[6],41%
same,Activity,[7],100%
same,Activity,[8],100%
same,Activity,[9],100%
same,Activity,[10],99%
same,Activity,[11],29%
same,Activity,[12],97%
same,Activity,[13],91%
same,Activity,[14],97%
same,Activity,[15],100%
same,Activity,[16],28%
same,Activity,[17],100%
same,Activity,[18],69%
same,Activity,[19],100%
same,Activity,[20],100%

# Reference: ChEMBL document CHEMBL4354843, “Structure-Based Design of a Potent and Selective Covalent Inhibitor for SRC Kinase That Targets a P-Loop Cysteine” (J Med Chem, 2020)
